AI-2 QS modul: modulates the Vibrio harveyi AI-2 quorum sensing system; activity change, % at 7.5 µM; 300,000 compounds, 0.4% hits; AID 2094; Vibrio harveyi JMH597 AI-2 luminescence/OD600 ratio, 9 h; active compounds read low; strain lacks LuxN and CqsS sensors; 0 = neutral-control median; in the data active means activity change below about -75%, passing the limit was not always enough; inconclusive means no clear call, values can overlap the other calls;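 further: luminescence divided by OD600 gain over 9 h not by final OD600 alone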
T cruzi inh: T. cruzi replication inhibition; T. cruzi beta-gal in NIH3T3, luminescence, 90 h; inhibition, % (no concentration beside the values); 300,000 compounds, 1.4% hits; AID 1885;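 active means mean inhibition across valid replicates above about 55%, limit read from the data; inconclusive means mean below that limit but half or more replicates reach it; inactive means mean below it, under half of replicates reach it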;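 further: signal also drops with host cell toxicity which is not excluded here; 0% = plate median of DMSO wells and 100% = zero luminescence signal; higher percent means less beta-gal luminescence so fewer parasites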
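assay system = mouse NIH/3T3 fibroblasts infected with β-gal-expressing T. cruzi Tulahuen C4 | input = 5,000 NIH/3T3 host cells per well | buffer or medium = DMEM plus 2% FBS | timing = 3 h host attachment, then at least 90 h co-culture | measured by = GalScreen luminescence, 60 min | evaluation = luminescence reflecting intracellular parasite burden, expressed as percent inhibition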
V-ATPase pH: regulators of yeast V-ATPase proton transport; S. cerevisiae, pHLuorin cytosolic pH fluorescence; response, % at 10 µM; 350,000 compounds, 0.37% hits; AID 504577; in the data active means response mostly above about 7.3%, no sharp cut-off; inactive means mostly below about 5.4%; further: actives read high
CR mimetic SO: yeast age-related superoxide inhibition as caloric restriction mimetic | S. cerevisiae aged cells, superoxide DHE fluorescence; active compounds read low | superoxide response (% of plate mean), % at 10 µM | 330,000 compounds, 0.18% hits | AID 2690;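 active means superoxide response under a set limit, about three screen SD below normal, cut at about 65% in these data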;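 further: yeast aged for seven days with compound at 30 °C before DHE staining; 100% = average MFI of all compound-treated wells on the plate with controls excluded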
HIF act: HIF pathway transcriptional activation. U2OS HRE-luciferase reporter, luminescence; normalized: DMSO 0%, desferrioxamine 100%. activation, % at 7.5 µM (by protocol). 300,000 compounds, 0.32% hits. AID 1910;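 active means mean activation of at least 10% of the iron chelator positive control signal, with at least half of replicates also reaching 10%; inconclusive means mean and replicate majority disagree about reaching 10%; inactive means mean and most replicates under 10%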
CendR NRP1 mod: NRP-1/CendR interaction modulation. AID 602438. O14786. inhibition, % at 25 µM. FAM-RPARPAR peptide binding to NRP-1, fluorescence polarization. 360,000 compounds, 0.85% hits;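 active means inhibition or corrected inhibition above about 18%, plus a signal ratio from 0.5 to 1.5, limit read from the data, passing the limit was not always enough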
Target sequence (O14786 whole entry, looked up): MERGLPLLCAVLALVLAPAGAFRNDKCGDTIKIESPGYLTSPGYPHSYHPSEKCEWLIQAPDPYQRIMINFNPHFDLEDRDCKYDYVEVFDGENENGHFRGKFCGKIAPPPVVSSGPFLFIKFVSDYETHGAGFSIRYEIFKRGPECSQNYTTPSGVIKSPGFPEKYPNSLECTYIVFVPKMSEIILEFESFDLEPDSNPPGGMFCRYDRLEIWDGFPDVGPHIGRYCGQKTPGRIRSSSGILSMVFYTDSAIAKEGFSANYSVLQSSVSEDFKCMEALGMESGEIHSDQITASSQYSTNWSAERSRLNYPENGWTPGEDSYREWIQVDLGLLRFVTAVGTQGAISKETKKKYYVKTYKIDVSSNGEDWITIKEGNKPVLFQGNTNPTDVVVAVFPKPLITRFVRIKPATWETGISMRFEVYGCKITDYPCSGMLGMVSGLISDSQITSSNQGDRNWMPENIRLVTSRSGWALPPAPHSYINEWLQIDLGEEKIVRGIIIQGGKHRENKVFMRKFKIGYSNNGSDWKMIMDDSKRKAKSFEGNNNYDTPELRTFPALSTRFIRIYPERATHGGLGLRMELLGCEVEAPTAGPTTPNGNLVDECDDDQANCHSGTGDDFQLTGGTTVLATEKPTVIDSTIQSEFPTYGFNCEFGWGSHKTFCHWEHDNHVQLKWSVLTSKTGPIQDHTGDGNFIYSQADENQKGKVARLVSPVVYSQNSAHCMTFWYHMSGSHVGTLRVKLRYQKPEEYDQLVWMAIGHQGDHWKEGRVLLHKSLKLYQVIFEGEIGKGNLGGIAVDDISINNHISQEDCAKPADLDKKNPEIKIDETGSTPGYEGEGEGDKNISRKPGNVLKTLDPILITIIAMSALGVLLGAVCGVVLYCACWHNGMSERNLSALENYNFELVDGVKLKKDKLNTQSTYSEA
* = called active by the depositor. An excerpt weighted towards active compounds, which were near 3% of everything screened.

`COc1ccc(OC)c(NC(=O)Cn2c(CCC(=O)O)ccc2-c2ccc(C)cc2)c1` gave AI-2 QS modul 19.7, T cruzi inh -7.3, V-ATPase pH 1.4, CR mimetic SO 94.3, HIF act -0.3 and CendR NRP1 mod 2.6.
For Cc1ccc[n+](/C(=C\C(=C=[N-])C#N)C(=O)c2ccc(Cl)cc2)c1 the results were AI-2 QS modul 3.8, T cruzi inh -14.2, V-ATPase pH 0.6, CR mimetic SO 92.7, HIF act 1.0 and CendR NRP1 mod 12.9.
`Cc1ccc(NC(=O)C(C)N2C(=O)c3ccccc3C2=O)cc1` (centres undefined) gave AI-2 QS modul 19.5, T cruzi inh -4.7, V-ATPase pH 0.5, CR mimetic SO 90.7, HIF act -0.2 and CendR NRP1 mod 26.9*.
Screening O=C(NCCNCCO)C1(C(F)(F)F)C/C(=C\Cc2ccccc2)CCCO1 (centres undefined) returned AI-2 QS modul 7.9, T cruzi inh -8.3, V-ATPase pH -2.6, CR mimetic SO 101.3, HIF act -0.8 and CendR NRP1 mod 4.4.
For CCOC(=O)c1c(NC(=O)c2c(C)noc2C)sc2c1CCCCC2 the results were AI-2 QS modul 2.2, T cruzi inh -3.2, V-ATPase pH -3.6, CR mimetic SO 97.2, HIF act 0.0 and CendR NRP1 mod 34.9*.
Screening O=C1c2ccccc2NC(c2ccco2)N1/N=C/c1ccco1 (centres undefined) returned AI-2 QS modul -10.4, T cruzi inh -1.7, V-ATPase pH -2.7, CR mimetic SO 99.3, HIF act 1.4 and CendR NRP1 mod 18.3*.
Screening Cc1cc(Br)cn2c(Cc3ccsc3)c(C(C)(C)C)nc12 returned CendR NRP1 mod 48.6*.
`Cc1ccc(NC(=O)Nc2cccs2)cc1` gave AI-2 QS modul 13.0, T cruzi inh -29.5, V-ATPase pH 23.3*, CR mimetic SO 105.0, HIF act 1.2 and CendR NRP1 mod -21.1.
Screening CCC(=O)NC(c1cc(Cl)c2cccnc2c1O)C(C)C (centres undefined) returned V-ATPase pH 0.1, CR mimetic SO 82.5 and CendR NRP1 mod 19.1.
`CCC(CC)C(=O)Nc1cccc(C(=O)Nc2nnc(C)s2)c1` gave AI-2 QS modul 18.3, T cruzi inh -2.8, V-ATPase pH 211.3*, CR mimetic SO 93.1, HIF act -0.4 and CendR NRP1 mod -0.3.
Screening CSc1nc(=O)n(CCC#N)nc1SC returned CendR NRP1 mod 9.9.
Cc1ccc(S(=O)(=O)CC(=O)N(CCCN(C)C)c2nc3ccc(C)cc3s2)cc1 was read as AI-2 QS modul 28.7, T cruzi inh 65.1*, V-ATPase pH 3.4, CR mimetic SO 102.3, HIF act -1.7 and CendR NRP1 mod -24.3.
`c1ccc(C2=NCCCN2)cc1` gave AI-2 QS modul 16.3, T cruzi inh -0.5, V-ATPase pH 3.7, CR mimetic SO 97.8, HIF act 0.2 and CendR NRP1 mod -15.1.
For COc1ccc(C(C(=O)NC2CCCCC2)N(C(=O)c2ccccn2)c2cccnc2)c(OC)c1 (centres undefined) the results were AI-2 QS modul 17.0, T cruzi inh 8.2, V-ATPase pH -0.1, CR mimetic SO 88.7, HIF act 0.0 and CendR NRP1 mod 11.9.
O=C(/C=C/c1cccc(Br)c1)NC1CCN(Cc2ccccc2)CC1 was read as AI-2 QS modul 21.3, T cruzi inh 40.7, V-ATPase pH 1.4, CR mimetic SO 88.6, HIF act -3.2 and CendR NRP1 mod 2.9.
Screening Cc1cc(Cl)ccc1NC(=S)N1CCN(C(=O)C2CCCO2)CC1 (centres undefined) returned AI-2 QS modul -2.8, T cruzi inh 0.1, V-ATPase pH -2.2, CR mimetic SO 75.4, HIF act -0.4 and CendR NRP1 mod -21.0.
Screening O=C(NCc1ccco1)c1cc2n(n1)C(C(F)(F)F)CC(c1ccc(Cl)c(Cl)c1)N2 (centres undefined) returned AI-2 QS modul 6.0, T cruzi inh 55.4*, V-ATPase pH -0.8, CR mimetic SO 114.5, HIF act -0.1 and CendR NRP1 mod -15.1.
`Cc1ccc(NC(=O)C(C)N2C(=O)C3C4CC(C(Br)C4Br)C3C2=O)cc1` (centres undefined) gave AI-2 QS modul 6.0, T cruzi inh 5.3, V-ATPase pH -0.4, CR mimetic SO 119.9, HIF act -0.2 and CendR NRP1 mod 31.9*.
`Cc1ccc(-c2cc(=O)c3cc(C)ccc3[nH]2)cc1` gave AI-2 QS modul 2.8, T cruzi inh -5.9, V-ATPase pH 0.6, HIF act 1.4 and CendR NRP1 mod 30.1*.
COc1ccc(/C=C/c2c(-c3ccc(OC)cc3)oc3ccc(-c4ccc(OC)cc4)cc23)cc1 was read as AI-2 QS modul 14.2, T cruzi inh -13.9, V-ATPase pH 3.3, CR mimetic SO 90.6, HIF act -2.0 and CendR NRP1 mod -5.8.
COc1ccc(NC(=O)Cn2c(=O)oc3cc(Cl)ccc32)c(OC)c1 was read as AI-2 QS modul 28.0, T cruzi inh -13.6, V-ATPase pH -1.7, CR mimetic SO 103.3, HIF act -1.8 and CendR NRP1 mod -6.4.
O=C(Nc1ccncc1)Nc1ccc(Br)cc1Cl was read as AI-2 QS modul -2.3, T cruzi inh 55.7*, V-ATPase pH -2.2, CR mimetic SO 102.0, HIF act -0.5 and CendR NRP1 mod -11.1.
`Cc1ccc(CCNCc2c(C(=O)O)c(C)n(-c3ccccc3)c2C)cc1` gave AI-2 QS modul 7.0, T cruzi inh -6.7, V-ATPase pH 4.7, HIF act 0.3 and CendR NRP1 mod -12.2.
`CN(/N=C/c1ccncc1)c1cnc2ccccc2n1` gave AI-2 QS modul 10.8, T cruzi inh 24.3, V-ATPase pH 0.2, CR mimetic SO 95.2, HIF act 4.4 and CendR NRP1 mod 0.1.
For Cc1cc(C)nc(N(C#N)CCOc2ccc(Cl)cc2)n1 the results were AI-2 QS modul 46.6, T cruzi inh -1.8, V-ATPase pH -1.4, CR mimetic SO 91.2, HIF act 0.0 and CendR NRP1 mod -1.4.
CCN1CCN(CC(=O)Nc2ccc(S(=O)(=O)N3C(C)CCCC3C)cc2)CC1 (centres undefined) was read as AI-2 QS modul 11.9, T cruzi inh 57.9*, V-ATPase pH 1.2, CR mimetic SO 112.5, HIF act -0.1 and CendR NRP1 mod 17.8.
For Oc1ccccc1/C=N/c1c(-c2ccco2)nc2ccccn12 the results were AI-2 QS modul 20.9, T cruzi inh -5.5, V-ATPase pH 2.7, CR mimetic SO 109.6, HIF act 0.2 and CendR NRP1 mod 4.6.
Screening CN(C(=O)c1ccc(NC(=O)Cc2cccc(NC(=O)C3CCCN(C(=O)c4ccccc4)C3)c2)cc1)C1CC1 (centres undefined) returned V-ATPase pH 0.4 and CendR NRP1 mod 1.8.

Screening data as filed in PubChem.
